How the values were obtained:
Rattus norvegicus [1] = assay: Antiinflammatory activity by rat adjuvant arthritis assay at 30 mg/kg peroral administration (uninjected paw at day 16).; conditions: route oral
Cyclooxygenase [2] = target: T1, Cyclooxygenase (Rattus norvegicus, UniProt P35355+Q63921); assay: Prostaglandin G/H synthase Inhibitory activity against rat polymorphonuclear leucocytes from female wistar rat, by using TXB2.
T1 sequence (P35355 whole entry): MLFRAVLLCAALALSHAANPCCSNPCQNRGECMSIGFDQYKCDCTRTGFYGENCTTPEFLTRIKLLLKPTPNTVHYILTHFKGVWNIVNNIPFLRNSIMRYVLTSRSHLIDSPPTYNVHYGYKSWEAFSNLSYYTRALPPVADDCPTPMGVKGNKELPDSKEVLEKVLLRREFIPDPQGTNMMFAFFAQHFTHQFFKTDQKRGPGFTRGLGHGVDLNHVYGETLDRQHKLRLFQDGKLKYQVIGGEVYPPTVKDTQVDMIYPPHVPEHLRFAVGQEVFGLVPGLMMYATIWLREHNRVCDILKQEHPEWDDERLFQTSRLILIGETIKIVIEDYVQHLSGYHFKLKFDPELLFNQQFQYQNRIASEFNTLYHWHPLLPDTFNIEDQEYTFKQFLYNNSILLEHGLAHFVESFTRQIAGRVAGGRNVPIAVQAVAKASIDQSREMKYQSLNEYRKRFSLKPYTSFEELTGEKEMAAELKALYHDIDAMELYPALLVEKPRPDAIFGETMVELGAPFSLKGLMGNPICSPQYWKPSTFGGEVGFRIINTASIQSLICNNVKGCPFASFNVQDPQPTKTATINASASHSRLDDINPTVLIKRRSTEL
T1 sequence (Q63921 whole entry): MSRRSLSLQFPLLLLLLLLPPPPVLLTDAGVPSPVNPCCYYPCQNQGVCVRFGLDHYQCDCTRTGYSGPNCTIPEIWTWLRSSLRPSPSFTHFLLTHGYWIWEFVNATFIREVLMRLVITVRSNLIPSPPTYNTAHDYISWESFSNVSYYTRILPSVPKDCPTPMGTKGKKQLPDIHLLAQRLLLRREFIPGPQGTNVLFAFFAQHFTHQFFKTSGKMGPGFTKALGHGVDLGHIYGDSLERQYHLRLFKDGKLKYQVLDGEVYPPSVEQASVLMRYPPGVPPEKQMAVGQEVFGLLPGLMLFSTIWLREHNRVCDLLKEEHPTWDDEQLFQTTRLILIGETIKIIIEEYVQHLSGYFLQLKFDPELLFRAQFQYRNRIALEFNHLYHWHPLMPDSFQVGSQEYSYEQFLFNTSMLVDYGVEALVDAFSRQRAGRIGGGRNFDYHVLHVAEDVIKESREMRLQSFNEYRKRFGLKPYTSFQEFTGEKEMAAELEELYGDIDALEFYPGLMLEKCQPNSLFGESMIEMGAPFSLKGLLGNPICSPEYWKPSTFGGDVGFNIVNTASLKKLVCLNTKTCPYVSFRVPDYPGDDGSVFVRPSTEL
Summary of the method: (§1)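 Rat polymorphonuclear leucocytes at 10^7 cells/mL in HBSS (Mg2+, Ca2+, 10 mM cysteine) were preincubated with compound, added in DMSO, for 10 min at 37 °C with shaking. Radiolabeled eicosanoids (5-HETE for the 5-LO pathway, TXB2 for the CO pathway) were separated by HPLC and detected with an in-line radioactivity detector. Results are given as percent change at 10 µM or 50 µM.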

Cyclooxygenase [3] = target: T1, Cyclooxygenase; assay: Prostaglandin G/H synthase Inhibitory activity against rat polymorphonuclear leucocytes from female wistar rat, by using PGE-2.
[4] = target: T2, Polyunsaturated fatty acid 5-lipoxygenase (Rattus norvegicus, UniProt P12527); assay: 5-lipoxygenase inhibitory activity against rat polymorphonuclear leucocytes from female wistar rat, by using 5-HETE.
T2 sequence (P12527 whole entry): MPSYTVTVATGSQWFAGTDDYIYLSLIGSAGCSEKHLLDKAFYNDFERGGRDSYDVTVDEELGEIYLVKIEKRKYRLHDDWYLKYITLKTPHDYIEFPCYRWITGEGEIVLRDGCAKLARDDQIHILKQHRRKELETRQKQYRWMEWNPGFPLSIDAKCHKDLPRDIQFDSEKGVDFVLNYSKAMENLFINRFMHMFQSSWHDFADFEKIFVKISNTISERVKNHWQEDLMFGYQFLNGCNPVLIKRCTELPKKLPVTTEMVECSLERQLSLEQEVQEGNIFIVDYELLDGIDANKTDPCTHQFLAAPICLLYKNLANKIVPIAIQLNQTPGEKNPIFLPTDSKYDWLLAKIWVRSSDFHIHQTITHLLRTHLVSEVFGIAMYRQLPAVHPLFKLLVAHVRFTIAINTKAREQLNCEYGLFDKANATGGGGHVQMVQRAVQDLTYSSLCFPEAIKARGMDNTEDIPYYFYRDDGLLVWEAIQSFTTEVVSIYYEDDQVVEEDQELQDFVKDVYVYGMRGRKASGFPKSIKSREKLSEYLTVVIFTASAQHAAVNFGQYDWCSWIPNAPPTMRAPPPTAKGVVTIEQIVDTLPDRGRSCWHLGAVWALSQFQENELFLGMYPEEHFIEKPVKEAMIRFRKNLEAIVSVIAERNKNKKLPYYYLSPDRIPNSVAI
Summary of the method: as §1

[5] = target: T3, Polyunsaturated fatty acid 5-lipoxygenase (Rattus norvegicus) (UniProt P12527); assay: Inhibition of 5-lipoxygenase pathway in rat polymorphonuclear assay, by ability to inhibit formation of LTB4 AT 10 uM
T3 sequence (whole entry): T2 sequence (P12527 whole entry)

[6] = target: T3, Polyunsaturated fatty acid 5-lipoxygenase (Rattus norvegicus); assay: Inhibition of 5-lipoxygenase pathway in rat polymorphonuclear assay (inhibition of 5-HETE formation)
Summary of the method: as §1

Rattus norvegicus [7] = species: Rattus norvegicus; assay: Anti-inflammatory activity by rat adjuvant Arthritis assay (uninjected paw at day 16).
Rattus norvegicus [8] = assay: Antiinflammatory activity by rat Carrageenan edema assay at 50 mg/kg peroral administration (3h edema).; format: functional; conditions: route oral
Summary of the method: (§2)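 Groups of six male Sprague-Dawley rats (150-165 g) were dosed po in 0.5% methyl cellulose. One hour later, 0.1 mL of 1% carrageenan was injected subplantar into the right hind paw. Edema was taken as the 3 h paw volume minus the zero-time volume and expressed as percent change versus vehicle; screening dose was 50 mg/kg po.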

Rattus norvegicus [9] = assay: Anti-inflammatory activity by rat carrageenan edema assay (3h edema).; format: functional
Summary of the method: as §2

[10] = target: T2, Polyunsaturated fatty acid 5-lipoxygenase; assay: 5-lipoxygenase inhibitory activity against rat polymorphonuclear leucocytes from female wistar rat, by using LTB4.

Cc1ccc(C(O)c2nc3c(cc2C)CCCCC3)cc1 (stereo not given)
Change (Rattus norvegicus [1]): -49% | IC50 (Cyclooxygenase [2]): 33 µM | IC50 (Cyclooxygenase [3]): > 50 µM | IC50 [4]: 27 µM | Change [5]: -43% | Change [6]: -49% | ED50 (Rattus norvegicus [7]): 30 mg/kg | Change (Rattus norvegicus [8]): -58% | ED50 (Rattus norvegicus [9]): 40 mg/kg | IC50 [10]: 14 µM
